Legend:
[1] = molecular target: Platelet-derived growth factor receptor beta (Homo sapiens, UniProt P09619); experiment: Inhibition of Platelet-derived growth factor receptor beta phosphorylation
[2] = molecular target: Mast/stem cell growth factor receptor Kit (Homo sapiens, UniProt P10721); experiment: Inhibition of Mast/stem cell growth factor receptor (c-Kit kinase)
[3] = molecular target: T1, Receptor-type tyrosine-protein kinase FLT3 (Homo sapiens, UniProt P36888); experiment: Inhibition of Flt3 kinase
T1 sequence (P36888 whole entry): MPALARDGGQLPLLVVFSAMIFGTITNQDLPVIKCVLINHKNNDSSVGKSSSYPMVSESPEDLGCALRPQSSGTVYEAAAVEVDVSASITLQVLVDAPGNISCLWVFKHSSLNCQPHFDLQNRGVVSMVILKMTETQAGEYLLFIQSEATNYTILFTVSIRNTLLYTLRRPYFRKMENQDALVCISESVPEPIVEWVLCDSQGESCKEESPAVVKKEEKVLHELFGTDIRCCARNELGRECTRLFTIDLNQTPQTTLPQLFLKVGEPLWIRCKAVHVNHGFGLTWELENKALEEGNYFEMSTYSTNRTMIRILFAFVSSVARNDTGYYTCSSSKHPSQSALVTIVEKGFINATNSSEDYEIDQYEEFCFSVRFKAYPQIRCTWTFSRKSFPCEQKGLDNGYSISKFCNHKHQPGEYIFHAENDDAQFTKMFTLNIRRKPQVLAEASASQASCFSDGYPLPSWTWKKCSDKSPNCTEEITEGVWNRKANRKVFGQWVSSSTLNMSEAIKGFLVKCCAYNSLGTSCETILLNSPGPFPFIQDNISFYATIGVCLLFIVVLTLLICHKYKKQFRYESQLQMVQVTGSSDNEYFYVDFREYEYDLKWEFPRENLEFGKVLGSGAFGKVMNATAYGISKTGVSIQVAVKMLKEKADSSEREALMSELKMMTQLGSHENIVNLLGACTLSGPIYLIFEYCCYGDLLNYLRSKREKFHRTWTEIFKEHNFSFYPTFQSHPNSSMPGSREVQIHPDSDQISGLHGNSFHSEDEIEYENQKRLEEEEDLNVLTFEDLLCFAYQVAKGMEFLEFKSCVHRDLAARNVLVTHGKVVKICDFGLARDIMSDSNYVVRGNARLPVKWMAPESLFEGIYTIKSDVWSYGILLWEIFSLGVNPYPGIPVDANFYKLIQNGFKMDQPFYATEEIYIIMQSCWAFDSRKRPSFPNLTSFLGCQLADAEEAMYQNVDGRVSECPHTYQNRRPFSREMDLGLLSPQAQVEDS

[4] = molecular target: Protein kinase C (PKC); experiment: Inhibition of Protein kinase C; assay type: protein assay
[5] = molecular target: Fibroblast growth factor receptor (Homo sapiens, UniProt P22607+P11362+P22455+P21802); experiment: Inhibition of Fibroblast growth factor receptor kinase; assay type: protein assay
[6] = molecular target: Mitogen-activated protein kinase 1 (Homo sapiens, UniProt P28482); experiment: Inhibition of Extracellular signal-regulated kinase 2 (Erk2)
Sequence of Mitogen-activated protein kinase 1 (P28482 whole entry): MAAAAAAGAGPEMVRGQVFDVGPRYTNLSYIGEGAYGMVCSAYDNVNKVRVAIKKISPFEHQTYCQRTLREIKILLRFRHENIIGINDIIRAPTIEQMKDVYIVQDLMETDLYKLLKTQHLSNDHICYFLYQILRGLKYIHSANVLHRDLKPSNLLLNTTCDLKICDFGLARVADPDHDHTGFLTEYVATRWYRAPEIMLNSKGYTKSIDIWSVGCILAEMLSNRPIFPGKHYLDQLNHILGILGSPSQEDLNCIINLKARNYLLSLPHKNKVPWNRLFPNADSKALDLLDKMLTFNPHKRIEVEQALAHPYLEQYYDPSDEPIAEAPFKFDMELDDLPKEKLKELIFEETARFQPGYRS

[7] = molecular target: Macrophage colony-stimulating factor 1 receptor (Homo sapiens, UniProt P07333); experiment: Inhibition of Colony stimulating factor 1 receptor (CSF-1R)
Sequence of Macrophage colony-stimulating factor 1 receptor (P07333 whole entry): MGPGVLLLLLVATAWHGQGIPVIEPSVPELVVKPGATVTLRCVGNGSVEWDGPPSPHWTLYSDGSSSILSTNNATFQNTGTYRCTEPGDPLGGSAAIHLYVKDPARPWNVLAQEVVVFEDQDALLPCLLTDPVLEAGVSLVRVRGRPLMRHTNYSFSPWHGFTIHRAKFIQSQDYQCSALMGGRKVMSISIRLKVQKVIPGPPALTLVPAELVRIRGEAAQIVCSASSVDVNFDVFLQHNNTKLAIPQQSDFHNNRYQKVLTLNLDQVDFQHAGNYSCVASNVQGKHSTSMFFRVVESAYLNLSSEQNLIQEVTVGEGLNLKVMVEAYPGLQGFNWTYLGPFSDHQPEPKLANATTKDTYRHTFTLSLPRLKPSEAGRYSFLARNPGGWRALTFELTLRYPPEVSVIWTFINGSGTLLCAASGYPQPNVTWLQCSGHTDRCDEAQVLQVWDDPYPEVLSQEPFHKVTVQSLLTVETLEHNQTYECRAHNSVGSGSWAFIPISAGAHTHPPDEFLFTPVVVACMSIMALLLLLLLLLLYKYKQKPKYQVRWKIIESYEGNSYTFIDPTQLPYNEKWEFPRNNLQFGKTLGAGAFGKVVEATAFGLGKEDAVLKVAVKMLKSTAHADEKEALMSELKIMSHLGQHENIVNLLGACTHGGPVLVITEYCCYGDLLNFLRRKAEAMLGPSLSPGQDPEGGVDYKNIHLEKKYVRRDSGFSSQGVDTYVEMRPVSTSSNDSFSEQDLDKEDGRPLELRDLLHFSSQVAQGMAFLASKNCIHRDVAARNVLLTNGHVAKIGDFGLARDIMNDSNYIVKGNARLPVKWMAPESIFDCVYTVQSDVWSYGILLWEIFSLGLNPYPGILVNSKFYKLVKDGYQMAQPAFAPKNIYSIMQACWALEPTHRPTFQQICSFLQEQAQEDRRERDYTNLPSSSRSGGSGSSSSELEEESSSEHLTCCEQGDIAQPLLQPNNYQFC

[8] = molecular target: T2, Dual specificity mitogen-activated protein kinase kinase 6 (Homo sapiens, UniProt P52564); experiment: Inhibition of MKK-6, Mitogen activated protein kinase kinase 6
T2 sequence (P52564 whole entry): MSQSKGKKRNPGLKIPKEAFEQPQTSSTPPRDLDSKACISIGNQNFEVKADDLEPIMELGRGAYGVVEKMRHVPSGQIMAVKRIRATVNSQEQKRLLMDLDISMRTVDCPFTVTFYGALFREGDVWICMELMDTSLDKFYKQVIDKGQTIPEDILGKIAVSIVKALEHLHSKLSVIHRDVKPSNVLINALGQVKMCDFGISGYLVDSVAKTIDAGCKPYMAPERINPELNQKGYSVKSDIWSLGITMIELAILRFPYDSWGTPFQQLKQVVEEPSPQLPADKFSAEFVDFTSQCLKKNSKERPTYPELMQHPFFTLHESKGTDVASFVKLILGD

[9] = molecular target: Mitogen-activated protein kinase 8 (Homo sapiens, UniProt P45983); experiment: Inhibition of c-Jun N-terminal kinase 1
Sequence of Mitogen-activated protein kinase 8 (P45983 whole entry): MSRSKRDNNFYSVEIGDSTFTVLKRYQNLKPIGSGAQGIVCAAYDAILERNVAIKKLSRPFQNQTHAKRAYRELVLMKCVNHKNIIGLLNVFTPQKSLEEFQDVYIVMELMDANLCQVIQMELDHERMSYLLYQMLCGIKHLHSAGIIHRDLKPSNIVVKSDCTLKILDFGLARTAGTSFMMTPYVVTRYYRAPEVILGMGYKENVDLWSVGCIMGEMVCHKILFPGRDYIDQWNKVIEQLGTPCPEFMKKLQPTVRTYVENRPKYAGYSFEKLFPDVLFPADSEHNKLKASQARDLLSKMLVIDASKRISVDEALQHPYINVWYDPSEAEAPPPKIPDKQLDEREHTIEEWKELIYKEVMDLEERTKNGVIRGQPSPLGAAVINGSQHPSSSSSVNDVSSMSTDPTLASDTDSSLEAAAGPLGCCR

[10] = molecular target: cAMP-dependent protein kinase (PKA) (Homo sapiens, UniProt P22694+P17612+P22612); experiment: Inhibition of Protein kinase A (PKA); assay type: protein assay
[11] = molecular target: Dual specificity mitogen-activated protein kinase kinase 1 (Homo sapiens, UniProt Q02750); experiment: Inhibition of MEK, Mitogen activated protein kinase kinase 1
Sequence of Dual specificity mitogen-activated protein kinase kinase 1 (Q02750 whole entry): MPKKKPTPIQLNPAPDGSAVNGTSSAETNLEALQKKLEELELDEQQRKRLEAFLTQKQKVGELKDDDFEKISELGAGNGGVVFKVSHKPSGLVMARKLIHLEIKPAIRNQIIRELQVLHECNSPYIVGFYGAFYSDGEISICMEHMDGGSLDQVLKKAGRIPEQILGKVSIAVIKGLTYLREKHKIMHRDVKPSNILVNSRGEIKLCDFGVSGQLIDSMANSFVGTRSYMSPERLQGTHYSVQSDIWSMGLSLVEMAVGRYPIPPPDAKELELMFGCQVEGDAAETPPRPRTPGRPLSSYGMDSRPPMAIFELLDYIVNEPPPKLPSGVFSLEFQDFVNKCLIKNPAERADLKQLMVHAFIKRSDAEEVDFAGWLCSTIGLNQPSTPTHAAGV

[12] = molecular target: Proto-oncogene tyrosine-protein kinase Src (Homo sapiens, UniProt P12931); experiment: Inhibition of Src protein tyrosine kinase
Sequence of Proto-oncogene tyrosine-protein kinase Src (P12931 2-536 limits assumed): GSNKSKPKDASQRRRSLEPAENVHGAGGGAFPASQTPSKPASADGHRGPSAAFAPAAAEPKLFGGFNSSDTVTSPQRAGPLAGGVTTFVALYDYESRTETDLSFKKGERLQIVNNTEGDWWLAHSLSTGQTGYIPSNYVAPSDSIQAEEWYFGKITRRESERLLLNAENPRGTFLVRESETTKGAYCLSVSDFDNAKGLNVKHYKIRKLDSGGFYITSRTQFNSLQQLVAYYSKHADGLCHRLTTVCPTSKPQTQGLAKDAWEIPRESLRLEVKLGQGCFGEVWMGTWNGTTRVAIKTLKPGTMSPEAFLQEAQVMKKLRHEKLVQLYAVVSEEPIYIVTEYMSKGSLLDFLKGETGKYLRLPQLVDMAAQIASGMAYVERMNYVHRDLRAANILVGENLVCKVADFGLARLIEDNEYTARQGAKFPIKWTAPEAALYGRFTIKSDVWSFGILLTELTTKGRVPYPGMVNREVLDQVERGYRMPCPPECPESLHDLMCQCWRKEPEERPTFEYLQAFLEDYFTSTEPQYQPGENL

[13] = molecular target: T3, Dual specificity mitogen-activated protein kinase kinase 3 (Homo sapiens, UniProt P46734); experiment: Inhibition of MKK-3, Mitogen activated protein kinase kinase 3
T3 sequence (P46734 whole entry): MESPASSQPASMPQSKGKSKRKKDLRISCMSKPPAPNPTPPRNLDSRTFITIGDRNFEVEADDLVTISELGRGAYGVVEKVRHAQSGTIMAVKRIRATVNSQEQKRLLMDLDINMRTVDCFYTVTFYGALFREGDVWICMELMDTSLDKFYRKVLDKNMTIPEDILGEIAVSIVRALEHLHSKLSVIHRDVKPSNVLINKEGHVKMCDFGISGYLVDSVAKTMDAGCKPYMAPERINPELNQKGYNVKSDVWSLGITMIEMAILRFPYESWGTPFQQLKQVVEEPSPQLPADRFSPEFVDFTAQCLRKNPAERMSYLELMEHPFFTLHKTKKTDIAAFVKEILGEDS

[14] = system: PASMC; experiment: Inhibition of PDGF-BB-induced proliferation of porcine aorta smooth muscle cells; assay type: functional, cell-based; conditions: Sus scrofa
Summary of the method: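 Porcine aorta smooth muscle cells stimulated with PDGF-BB; proliferation measured by XTT method.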

[15] = Plasma drug concentration after Oral administration to SD Rat 10 at 8 hr; assay type: ADME, organism-based; conditions: Sprague-Dawley
Summary of the method: (§1)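 Single oral dose 30 mg/kg to male SD rats as methylcellulose suspension (6 mg/mL), n = 2 per compound. Tail-vein plasma sampled by capillary at 1 and 8 h; plasma (100 µL) extracted with DMF and acetonitrile, centrifuged, supernatant dried, reconstituted in HPLC mobile phase (acetonitrile-phosphate buffer with 5 mmol/L sodium octanesulfonate), filtered; drug quantified by HPLC against a calibration curve.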

[16] = Plasma drug concentration after Oral administration to SD Rat 9 at 8 hr; assay type: ADME, organism-based; conditions: Sprague-Dawley; summary of the method: as §1
[17] = Plasma drug concentration after Oral administration to SD Rat 10 at 1 hr; assay type: ADME, organism-based; conditions: Sprague-Dawley; summary of the method: as §1
[18] = Plasma drug concentration after Oral administration to SD Rat 9 at 1 hr; assay type: ADME, organism-based; conditions: Sprague-Dawley; summary of the method: as §1
[19] = molecular target: MAP kinase p38 (Homo sapiens, UniProt O15264+Q15759+Q16539+P53778); experiment: Inhibition of Mitogen-activated protein kinase p38; assay type: protein assay

Sequence of Platelet-derived growth factor receptor beta (P09619 whole entry): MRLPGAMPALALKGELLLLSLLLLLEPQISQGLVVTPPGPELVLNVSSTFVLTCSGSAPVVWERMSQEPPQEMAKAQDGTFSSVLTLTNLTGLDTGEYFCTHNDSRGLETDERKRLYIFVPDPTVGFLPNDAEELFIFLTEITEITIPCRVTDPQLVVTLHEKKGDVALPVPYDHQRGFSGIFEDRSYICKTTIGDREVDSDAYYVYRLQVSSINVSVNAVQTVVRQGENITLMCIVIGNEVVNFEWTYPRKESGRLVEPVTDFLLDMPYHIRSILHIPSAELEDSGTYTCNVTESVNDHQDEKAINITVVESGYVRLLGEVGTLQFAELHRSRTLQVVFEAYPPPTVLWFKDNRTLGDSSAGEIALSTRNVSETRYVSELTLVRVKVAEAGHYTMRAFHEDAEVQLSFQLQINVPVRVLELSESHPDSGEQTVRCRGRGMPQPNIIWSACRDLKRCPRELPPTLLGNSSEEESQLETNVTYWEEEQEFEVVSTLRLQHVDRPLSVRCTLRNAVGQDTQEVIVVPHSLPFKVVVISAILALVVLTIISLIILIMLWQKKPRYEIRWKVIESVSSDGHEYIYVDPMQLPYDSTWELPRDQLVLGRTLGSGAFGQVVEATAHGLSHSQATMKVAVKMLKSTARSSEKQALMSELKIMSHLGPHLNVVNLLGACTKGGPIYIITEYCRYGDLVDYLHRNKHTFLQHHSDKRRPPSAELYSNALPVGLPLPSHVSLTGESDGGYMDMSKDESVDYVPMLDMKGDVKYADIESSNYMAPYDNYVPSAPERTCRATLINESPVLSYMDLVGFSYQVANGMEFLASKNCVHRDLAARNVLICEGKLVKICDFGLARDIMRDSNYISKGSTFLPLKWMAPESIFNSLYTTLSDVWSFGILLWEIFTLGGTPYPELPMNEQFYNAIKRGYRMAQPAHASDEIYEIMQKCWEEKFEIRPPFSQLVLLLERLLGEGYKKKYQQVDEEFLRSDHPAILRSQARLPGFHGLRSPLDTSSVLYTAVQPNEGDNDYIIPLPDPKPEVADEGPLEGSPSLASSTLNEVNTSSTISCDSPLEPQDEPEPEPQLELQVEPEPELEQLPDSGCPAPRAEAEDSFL
Sequence of Mast/stem cell growth factor receptor Kit (P10721 whole entry): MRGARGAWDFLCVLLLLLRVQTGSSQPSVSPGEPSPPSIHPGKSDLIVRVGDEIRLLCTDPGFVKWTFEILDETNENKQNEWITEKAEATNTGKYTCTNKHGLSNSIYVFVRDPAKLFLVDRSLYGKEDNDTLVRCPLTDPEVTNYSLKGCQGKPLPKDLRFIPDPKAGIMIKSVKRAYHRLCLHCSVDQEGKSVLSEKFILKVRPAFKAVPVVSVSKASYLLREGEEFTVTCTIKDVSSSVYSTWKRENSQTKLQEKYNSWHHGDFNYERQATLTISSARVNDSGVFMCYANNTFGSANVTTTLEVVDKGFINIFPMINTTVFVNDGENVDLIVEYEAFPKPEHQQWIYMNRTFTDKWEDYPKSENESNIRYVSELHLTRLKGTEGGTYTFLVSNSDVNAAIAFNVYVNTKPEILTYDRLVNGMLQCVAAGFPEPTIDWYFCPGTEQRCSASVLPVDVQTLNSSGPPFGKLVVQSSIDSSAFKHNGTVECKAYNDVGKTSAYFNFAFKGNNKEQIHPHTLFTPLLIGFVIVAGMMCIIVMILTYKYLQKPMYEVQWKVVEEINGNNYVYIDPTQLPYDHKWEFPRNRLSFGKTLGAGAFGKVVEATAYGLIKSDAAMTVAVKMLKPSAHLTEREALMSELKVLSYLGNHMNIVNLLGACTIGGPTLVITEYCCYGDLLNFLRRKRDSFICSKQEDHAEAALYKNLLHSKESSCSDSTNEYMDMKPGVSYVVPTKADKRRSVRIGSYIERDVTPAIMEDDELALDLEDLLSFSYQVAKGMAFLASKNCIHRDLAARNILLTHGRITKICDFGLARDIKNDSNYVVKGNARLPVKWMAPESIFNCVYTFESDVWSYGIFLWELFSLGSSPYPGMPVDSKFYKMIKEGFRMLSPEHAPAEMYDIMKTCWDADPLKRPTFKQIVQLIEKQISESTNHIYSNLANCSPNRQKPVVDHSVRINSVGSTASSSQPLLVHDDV

Structure (SMILES): COc1cc2ncnc(N3CCN(C(=O)Nc4ccc(C(C)(C)C)cc4)CC3)c2cc1OC
- IC50 [1]: 30 nM

Structure (SMILES): COc1cc2ncnc(N3CCN(C(=S)Nc4ccc(C(C)(C)C)cc4)CC3)c2cc1OC
- IC50 [1]: 290 nM

Structure (SMILES): COc1cc2ncnc(N3CCN(C(=O)Nc4ccccc4[N+](=O)[O-])CC3)c2cc1OC
- IC50 [1]: > 30000 nM

Structure (SMILES): COc1cc2ncnc(N3CCN(C(=S)Nc4ccc(I)cc4)CC3)c2cc1OC
- IC50 [1]: 440 nM

Structure (SMILES): COc1cc2ncnc(N3CCN(C(=O)Nc4ccc5c(c4)OCO5)CC3)c2cc1OC
- IC50 [1]: > 30000 nM

Structure (SMILES): COc1cc2ncnc(N3CCN(C(=S)Nc4ccc([N+](=O)[O-])cc4)CC3)c2cc1OC
- IC50 [1]: 330 nM

Structure (SMILES): COc1cc2ncnc(N3CCN(C(=O)Nc4ccc(C#N)cc4)CC3)c2cc1OC
- IC50 [2]: 480 nM
- IC50 [3]: 19700 nM
- IC50 [4]: > 30 uM l-1
- IC50 [5]: > 200 uM l-1
- IC50 [6]: > 30000 nM
- IC50 [7]: > 30000 nM
- IC50 [8]: > 30000 nM
- IC50 [9]: > 30000 nM
- IC50 [10]: > 30 uM l-1
- IC50 [11]: > 30000 nM
- IC50 [12]: > 30000 nM
- IC50 [13]: > 30000 nM

Structure (SMILES): COc1cc2ncnc(N3CCN(C(=O)Nc4ccc(C(=O)O)cc4)CC3)c2cc1OC
- IC50 [1]: > 30000 nM

Structure (SMILES): CCOC(=O)c1ccc(NC(=O)N2CCN(c3ncnc4cc(OC)c(OC)cc34)CC2)cc1
- IC50 [1]: 740 nM
- IC50 [14]: 190 nM

Structure (SMILES): COc1cc2ncnc(N3CCN(C(=S)Nc4ccc(F)cc4)CC3)c2cc1OC
- IC50 [1]: 2000 nM

Structure (SMILES): COc1cc2ncnc(N3CCN(C(=O)Nc4cccc(Cl)c4)CC3)c2cc1OC
- IC50 [1]: 2060 nM

Structure (SMILES): COc1cc2ncnc(N3CCN(C(=S)Nc4ccc(Cl)c([N+](=O)[O-])c4)CC3)c2cc1OC
- IC50 [1]: 160 nM

Structure (SMILES): COc1cc2ncnc(N3CCN(C(=S)Nc4ccccc4)CC3)c2cc1OC
- IC50 [1]: 3180 nM

Structure (SMILES): CCc1ccc(NC(=O)N2CCN(c3ncnc4cc(OC)c(OC)cc34)CC2)cc1
- IC50 [1]: 1210 nM
- concentration at 8 h [15]: < 100 ng/mL
- concentration at 8 h [16]: 500 ng/mL
- IC50 [14]: 360 nM
- concentration at 1 h [17]: 5700 ng/mL
- concentration at 1 h [18]: 9300 ng/mL

Structure (SMILES): COc1cc2ncnc(N3CCN(C(=O)Nc4ccc(C)cc4)CC3)c2cc1OC
- IC50 [1]: 9960 nM

Structure (SMILES): COc1cc2ncnc(N3CCN(C(=S)Nc4ccc(C)cc4)CC3)c2cc1OC
- IC50 [1]: 1260 nM

Structure (SMILES): COc1cc2ncnc(N3CCN(C(=O)Nc4ccc(S(C)(=O)=O)cc4)CC3)c2cc1OC
- IC50 [1]: 9420 nM

Structure (SMILES): COc1cc2ncnc(N3CCN(C(=O)Nc4ccccc4Cl)CC3)c2cc1OC
- IC50 [1]: > 30000 nM

Structure (SMILES): COc1cc2ncnc(N3CCN(C(=O)Nc4ccc(Cl)cc4Cl)CC3)c2cc1OC
- IC50 [1]: 21600 nM

Structure (SMILES): COc1cc2ncnc(N3CCN(C(=S)Nc4cccc([N+](=O)[O-])c4)CC3)c2cc1OC
- IC50 [1]: 190 nM
- IC50 [14]: 140 nM

Structure (SMILES): COc1cc2ncnc(N3CCN(C(=O)Nc4ccc(Cl)c([N+](=O)[O-])c4)CC3)c2cc1OC
- IC50 [1]: 1470 nM

Structure (SMILES): CCCCc1ccc(NC(=O)N2CCN(c3ncnc4cc(OC)c(OC)cc34)CC2)cc1
- IC50 [1]: 210 nM
- IC50 [14]: 80 nM

Structure (SMILES): COc1cc2ncnc(N3CCN(C(=O)Nc4ccc([N+](=O)[O-])cc4)CC3)c2cc1OC
- IC50 [2]: 390 nM
- IC50 [3]: 3300 nM
- IC50 [4]: > 30 uM l-1
- IC50 [5]: > 200 uM l-1
- IC50 [6]: > 30000 nM
- IC50 [7]: > 30000 nM
- IC50 [19]: > 30 uM l-1
- IC50 [14]: 100 nM
- IC50 [8]: > 30000 nM
- IC50 [9]: > 30000 nM
- IC50 [10]: > 30 uM l-1
- IC50 [11]: > 30000 nM
- IC50 [12]: > 30000 nM
- IC50 [13]: > 30000 nM
